# According to ChEMBL document CHEMBL4513216, “Probing the Open Global Health Chemical Diversity Library for Multistage-Active Starting Points for Next-Generation Antimalarials” (ACS Infect Dis, 2020):
# Assay: Toxicity liver stage against HepG2, at 10uM
# Type: cell-based
# Parameters: test concentration 10 uM, cell line HepG2-A16-CD81EGFP
# Details: human, HepG2-A16-CD81EGFP cells; read-out: INHIBITION
# How it was run: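 Uninfected HepG2-A16-CD81EGFP cells, 3 × 10^3 per well, 1536-well, plated on prespotted compound at 10 μM final, parasite-free screening media added to match infected plates; puromycin 10 μM positive, DMSO 0.5% negative; run in parallel with 48 h PbLuc assay at 37 °C, 5% CO2; viability by CellTiter-Glo luminescence, normalized to controls.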
row,Structure (SMILES),cytotoxicity at 10 µM [%]
1,Cn1cncc1-c1nnc([C@H]2CCN(CC(C)(C)C)C2)o1,2.26
2,Cc1ccc2c(c1)nc1n2[C@@H](CNC(=O)c2ccccn2)COC1,7.82
3,Cc1c(OCC(=O)NCc2ccccc2)c(=O)ccn1C,-49.9
4,O=C(CCc1nnc2ccccn2c1=O)NCc1ccc2c(c1)OCO2,-0.403
5,Cc1ccc(S(=O)(=O)NCCOc2ccc3nnc(C)n3n2)s1,-6.26
6,Cc1ccc(CN2CCC3(CCN(S(=O)(=O)c4ccccc4)C3)C2)o1 (stereo unspecified),-0.00736
7,c1cc(-c2ccc3c(c2)CCC32CCNCC2)ccn1,8.86
8,CN(C)C(=O)Cn1c2c(ccc1=O)CC(NCc1cccnc1)CC2 (stereo unspecified),18
9,CCOC[C@@H]1CC[C@H]2[C@H](CCN2S(=O)(=O)Cc2ccccc2)O1,2.84
10,CN(C)S(=O)(=O)N1CC[C@]2(C[C@@H](OCC3CC3)CO2)C1,8.88
11,CCC(C)n1c(SCC(=O)N2CCOCC2)nc2cc(C)[nH]c2c1=O (stereo unspecified),7.94
12,CCc1nn(-c2cc(Oc3cc(C)ccc3C)ncn2)c(N)c1C#N,12.9
13,Cc1cc(C)n(CCCNc2ncnc3c2NC(=O)CN3)n1,8.71
14,Cc1csc2c(C3CCCN(C(=O)CCn4ccnc4)C3)nc(C)n12 (stereo unspecified),16.9
15,Cn1cc(CN2CCCCC2c2ccc(-c3cccc(Cl)c3)nc2)cn1 (stereo unspecified),-8.51
16,Cc1nc2ccc(Cl)cn2c1CN1CCN(S(=O)(=O)N2CCCC2)CC1,16.6
17,CC1(C(=O)N2CCOCC2)CN(C2CCCCC2)CCO1 (stereo unspecified),-22.3
18,Cc1csc(C(=O)N2CC[C@H](Oc3cccnc3C)[C@@H](O)CC2)c1,-10.7
19,O=S(=O)(Cc1cccc(Cl)c1)CC(O)Cn1cccn1 (stereo unspecified),-12.5
20,Cc1cnn(CC2CCN(CC(O)c3ccccc3Cl)CC2)c1 (stereo unspecified),4.51
21,CCN(CC)c1ncc(Cl)c(C(=O)NC2CC2)n1,-33.5
22,c1cc2occc2c(N2CCCC(c3nncn3C3CC3)C2)n1 (stereo unspecified),1.97
23,COc1ccc2nc(C3CC3)cc(C(=O)NCc3noc(C)n3)c2c1,11.8

row,Structure (SMILES),cytotoxicity at 10 µM [%]
1,Cn1ccc(NC(=O)Cc2ccccc2F)n1,19.1
2,CC(C)(C)c1n[nH]c(C2CN(CCc3ccncc3)CCO2)n1 (stereo unspecified),-12.3
3,O=c1ccncn1Cc1csc(C2CC2)n1,-0.572
4,O=C(NCC1CCC2(CC1)OCCO2)c1ccncc1F,14.4
5,CNC(=O)c1ccc(CNc2ccncc2Cl)cc1,17.7
6,Cc1nnc(C(C)Nc2cccc(COCC(F)(F)C(F)F)c2)o1 (stereo unspecified),-1.2
7,COc1ncccc1NC(=O)N1CCCC(CNC(=O)OC(C)(C)C)C1 (stereo unspecified),-1.71
8,CC(=O)c1cccc(OCCCC(=O)N(C)CCC(F)(F)F)c1,4.33
9,OC(CN(Cc1ccccc1)Cc1cccnc1)c1cccs1 (stereo unspecified),4.01
10,Cc1cc(NC2CCc3ncnn3C2)n2ncnc2n1 (stereo unspecified),-18.4
11,O=C(NCc1ccco1)N1CCC(n2ccc(C(F)(F)F)n2)CC1,12.2
12,Cn1nc2c(cc1=O)CN(Cc1nc(N)c3ccccc3n1)CC2,-8.86
13,O=C(NC1CC1)c1cc(NC(=O)N2CCSCC2)ccc1Cl,-22.5
14,Cc1nc(C)n(CC2CCCN(CC(=O)Nc3cccnc3)C2)n1 (stereo unspecified),-4.84
15,Cc1cc(C)cc(C(=O)NCc2ncnn2C)c1,4.64
16,Cn1cnnc1-c1ccnc(NCc2ccccc2)c1,-4.98
17,CCS(=O)(=O)CC(=O)NCC1(c2c(F)cccc2F)CCCC1,-3.32
18,CCN(Cc1ccccc1)C1CCN(c2cc(C)nn2C)C1=O (stereo unspecified),-3.03
19,O=C(NCCOc1ccc(C(F)(F)F)cn1)c1ccoc1,-10.1
20,CCc1nc(C)ncc1C(=O)N1CC(C)CN(C)c2ccccc21 (stereo unspecified),10.7
21,O=C(Nc1ccc(Cn2cccn2)cc1)N1CCC(CO)CC1,47.8
22,Cc1c(I)cccc1C(=O)NCc1ncc[nH]1,17.3
23,CCc1nc(Cn2c(=O)n(CC)c3ccccc32)no1,-43.9

row,Structure (SMILES),cytotoxicity at 10 µM [%]
1,CN(CC(=O)NCC1CCCO1)Cc1nc2c(s1)CCCC2 (stereo unspecified),21.6
2,CCCN1CCCN(S(=O)(=O)c2cnc3onc(C)c3c2)CC1,1.71
3,CC(Cn1ccnc1)NC(=O)N(C)Cc1ccsc1 (stereo unspecified),2.69
4,CCC(C)(COc1ncccc1Cl)NCC(=O)NCC(C)C (stereo unspecified),-2.86
5,Cc1noc(CN2CCC(Cc3ccc(F)cc3)CC2)n1,11.3
6,Cc1ccc(C(CNC(=O)Cc2nc3ncccn3n2)N(C)C)cc1 (stereo unspecified),-1.64
7,Cc1ccc(-c2nc(CN(C)C3CCS(=O)(=O)C3)cs2)o1 (stereo unspecified),-8.05
8,CNc1nc(CNC(=O)Nc2ccc(OC(C)C)cc2C)cs1,26.4
9,O=C([C@@H]1CCO[C@@H]2CCN(CC3CC3)C[C@H]21)N1CCCC1,-103
10,CCOCc1cnc2n1CCN(C(=O)c1ccccc1)C2C (stereo unspecified),-103
11,CCOCc1cnc2n1CCN(C(=O)c1cn(C)c3ccccc13)C2C (stereo unspecified),-108
12,Cc1occc1C(=O)N1CCCC2(CCN(c3ccsc3)C2=O)C1 (stereo unspecified),-70.7
13,COCC(=O)N1CCC2(CC1)CN(c1ncccn1)CCO2,-67.3
14,CCOCC1CN(C(=O)c2cscn2)Cc2cnn(CC3CC3)c21 (stereo unspecified),-69.4
15,Cc1cc(CN2CC[C@H]3C[C@@H](c4nccs4)O[C@@H]3C2)no1,-84.8
16,COCC(=O)NCC[C@H]1CC(C)(C)Oc2ccccc21,3.3
17,COc1cccc(-c2ncc3c(n2)N(C)CCN(CCN(C)C)C3=O)c1,-12.2
18,Cc1cnc(C)c(N2CCCC(CC3CC3)(C(=O)O)C2)n1 (stereo unspecified),-6.09
19,CC(C)O[C@H]1CN(C(=O)CCN2CCCCO2)C[C@@H]1O,-7.12
20,CC(C)N1CCCn2nc(C(=O)NCCc3ccccn3)cc2C1,-1.95
21,Cc1nc(CN2CCCC(CCc3ccccc3F)C2)c[nH]1 (stereo unspecified),-6.55
22,NC1CCCCN(Cc2cc(C3CCCCC3)no2)C1 (stereo unspecified),-14.1
23,CC1(C)CCN(Cc2ccccc2-c2nc(C(C)(C)C)cc(=O)[nH]2)C1,-39.9

row,Structure (SMILES),cytotoxicity at 10 µM [%]
1,Cc1n[nH]c(C)c1-c1cc(-c2cccc(O)c2)nc(N)c1C#N,26.9
2,CCc1cnc(C)nc1N1CCS(=O)(=O)CC1,-43.3
3,COc1ccc(C(=O)NCC2CCCN(C3CCOCC3)C2)c(O)c1 (stereo unspecified),5.21
4,Cc1ccnc(NCCNC(=O)CCNC(=O)c2ccccc2F)c1,1.5
5,Cc1nc(C(=O)N2CCN(C(=O)N(C)C)[C@@H]3CS(=O)(=O)C[C@@H]32)cs1,4.96
6,O=S(=O)(c1ccc2c(c1)OCCO2)N1CCc2ccccc2C1,-5.52
7,CSc1nccc(N2CCC(NCc3ccc4c(c3)OCO4)CC2)n1,-3.4
8,c1ccc(-c2nc3c(c(NCCCn4cncn4)n2)CCNCC3)nc1,-45.6
9,CN(CC1(CO)CCC1)c1nc2c(c(=O)[nH]1)Cc1ccccc1OC2,-17.2
10,COCCN1CC(C(=O)N(C)Cc2csc(C)n2)CC1=O (stereo unspecified),12.5
11,COc1ccc(CN2CCCC2)cc1Oc1cccc(C#N)n1,7.01
12,OC1CN(Cc2ccccc2)CCN(c2ccncc2)C1 (stereo unspecified),-4.74
13,O=C(c1ccc(S(=O)(=O)NCCc2ccncc2)cc1)N1CCCC1,1.67
14,CCOc1ccc(C(=O)NC2CC2)cc1C,8
15,CCOC(=O)C1(Cc2cccc(OC)c2)CCN(Cc2ncc[nH]2)CC1,-7.82
16,Cc1nc(CCCNC(=O)C2CC(=O)N(C3CC3)C2)sc1C (stereo unspecified),-12.9
17,CN1CC[C@H](c2ccccc2)[C@@H]2[C@H]1CCCCN2C(=O)c1cnccn1,-2.5
18,CCOCCCNc1nc(O)cc(C2CC(=O)N(C)C2)n1 (stereo unspecified),0.873
19,O=C(Cc1ccccc1Cl)N1CCN(CC(O)COCCO)CC1 (stereo unspecified),5.51
20,Cc1noc(C)c1CC(=O)N1CCCN(Cc2cscn2)CC1,2.45
21,CCc1nc(CN2CCOC(CN(CC)c3cccnn3)C2)cs1 (stereo unspecified),3.09
22,COCCN1CCC(NCc2ccc(C#N)cc2)C1 (stereo unspecified),-9.34
23,O=C(c1ccsc1)N1CCCC(c2cc(C(F)(F)F)[nH]n2)C1 (stereo unspecified),-4.22

row,Structure (SMILES),cytotoxicity at 10 µM [%]
1,c1cnn(CC2CCCN2c2ncnc3ccsc23)c1 (stereo unspecified),9.12
2,CCN1CCN(c2ccc(CNC(=O)c3ccc(Cl)o3)cn2)CC1,-0.433
3,O=C(NCCNc1ncccn1)N1CCN(Cc2cccnc2)CC1,-3.71
4,COCCN1CCC2(CC1)CC(NC(=O)CC1CC1)c1ccccc1O2 (stereo unspecified),-1.83
5,CN1CC[C@]2(CN(CC3CCOC3)C[C@H]2c2ccccc2)C1=O (stereo partly specified),0.619
6,CS(=O)(=O)N[C@@H]1CN(C(=O)c2cccnc2)[C@@H]2CCCO[C@@H]21,-81.8
7,COc1ncc(C2(O)CCN(Cc3ccc(F)c(F)c3)CC2)c(OC)n1,-0.279
8,CS(=O)(=O)N1CCOCC12CCN(Cc1ccc(F)cc1)CC2,3.39
9,COCCN1CCC(c2nc3ccc(NC4CCC4)cn3n2)CC1,-119
10,CN(Cc1cn2c(n1)CN(C1CCOCC1)CC2)Cc1ccco1,-64.3
11,COCCN1C[C@@H]2CN(c3cc(OC)ncn3)CCC[C@]2(C(=O)O)C1,4.26
12,CNC(=O)c1cc2c(nc1N(C)C)CCN(c1ncc(C)cn1)CC2,-119
13,O=C1[C@H]2CN(Cc3ccccn3)C[C@H]2CN1c1ccsc1,-73.2
14,Fc1ccc(CN2CCC3(CC2)CCN(c2ncccn2)CC3)cc1,-73.7
15,CCN1CC2(CC1=O)CN(Cc1ccco1)CCN(C(=O)C(C)C)C2 (stereo unspecified),-4.51
16,CN(C)S(=O)(=O)N1CC[C@]2(C[C@H](OCc3ccncc3)CO2)C1,1.23
17,O=C(C1CCC2(CCN(c3nncs3)CC2)CO1)N1CCCC1 (stereo unspecified),9.46
18,O=C1CCCC2=Nc3nonc3NC(c3ccc(Cl)cc3Cl)C12 (stereo unspecified),5.24
19,CCc1cc(CN2C[C@@H]3CC[C@H]2CN(C2Cc4ccccc4C2)C3)on1,0.998
